Screens from PubChem BioAssay.
TAG inh: reduces triacylglycerol accumulation in H9c2 cells; Nile Red lipid (TAG) fluorescence; cells loaded with 200 µM oleic acid; inhibition, % at 12.5 µM; actives 0.66% (n = 230,000); AID 651582;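 active = pattern-corrected inhibition of lipid staining of at least 50% with the nuclear-stain viability signal not falling by more than 50%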;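 also: 0% = DMSO wells and 100% = triacsin C control wells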
MT1-MMP act inh: MT1-MMP (human) activation inhibition; P50281; actives 0.061% (n = 360,000); HT1080 RFP-PRO-GFP cells, GFP/RFP ratio fluorescence, overnight; percent of plate control window, DMSO zero; GFP/RFP ratio change, % at 20 µM; AID 651647;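 active = GFP/RFP ratio change of at least 30% with cell ATP level not reduced by more than half and red fluorescence within 50% of control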
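Assay system – RFP-PRO-GFP reporter HT1080 cells · Compound dosing – single dose of 20 µM compound, 1% DMSO final · Incubation – overnight compound exposure at 37 °C · Measure – GFP/RFP fluorescence ratio · Benchmarks – DMSO wells and RFP-L50D-GFP cells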
Efflux pump inh: antifungal efflux pump inhibition, Nile Red retention. actives 0.44% (n = 330,000). S. cerevisiae Candida pump triplex. inhibition, % at 10 µM;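 active = plate passing quality check with inhibition over a set limit, or well fluorescence over plate mean plus 4 SD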;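 also: Nile Red retained in pooled yeast measured as flow cytometry median fluorescence; 0% = buffer negative control and 100% = Enniatin B positive control; higher means more Nile Red kept so more efflux inhibition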
HGIII-sPLA2 inh: Blocks human group III sPLA2 activity; Q9NZ20; QFRET BODIPY PC-A2 liposome hydrolysis, fluorescence; inhibition, % at 12.2 µM; actives 0.56% (n = 370,000); AID 743126;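 active = inhibition above mean plus 3 SD of compounds lying within the high and low control bounds, cut at about 19% in these data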;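 also: 0% = median of test compound wells and 100% = no enzyme DMSO wells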
Target sequence (Q9NZ20 whole entry, looked up): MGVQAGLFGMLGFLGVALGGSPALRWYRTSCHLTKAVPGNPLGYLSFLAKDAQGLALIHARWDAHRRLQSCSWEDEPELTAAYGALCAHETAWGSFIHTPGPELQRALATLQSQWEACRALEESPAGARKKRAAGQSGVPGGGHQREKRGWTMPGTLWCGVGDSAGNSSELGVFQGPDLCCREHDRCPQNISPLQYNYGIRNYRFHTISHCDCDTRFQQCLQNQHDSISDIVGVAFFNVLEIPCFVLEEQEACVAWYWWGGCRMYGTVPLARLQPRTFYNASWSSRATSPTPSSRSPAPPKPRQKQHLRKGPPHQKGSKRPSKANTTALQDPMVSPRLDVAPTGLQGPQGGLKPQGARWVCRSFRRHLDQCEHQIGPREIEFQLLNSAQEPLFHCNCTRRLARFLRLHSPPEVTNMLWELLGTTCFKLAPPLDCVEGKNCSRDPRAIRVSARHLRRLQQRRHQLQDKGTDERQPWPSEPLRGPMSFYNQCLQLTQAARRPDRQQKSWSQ
Cmpd fluor yeast: flagged as fluorescent in efflux inhibitor counter-screen. shares compounds with Efflux pump inh. S. cerevisiae AD/pABC3, compound fluorescence, flow cytometry. fluorescence ratio to DMSO, % at 10 µM. actives 4% (n = 1,700). AID 588517;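 active = fluorescence ratio to DMSO above its plate's cutoff, the plate mean ratio plus 5 SD, cut at about 210% in these data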;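 also: unstained yeast with no Nile Red so the signal is compound autofluorescence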
CaMdr1 efflux inh: Candida Mdr1 efflux pump inhibition | actives 1% (n = 1,700) | S. cerevisiae AD/CaMDR1, Nile Red efflux, flow cytometry | shares compounds with Efflux pump inh | AID 588518 | inhibition, % at 10 µM; in the data active = inhibition above about 26%;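 also: 0% = DMSO vehicle and 100% = reference inhibitor; higher means more Nile Red retained so more efflux inhibition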
Cdr2 pump inh: blocks the Candida albicans Cdr2 efflux pump in yeast | shares compounds with Efflux pump inh | S. cerevisiae AD/CaCDR2, Nile Red retention, flow cytometry | Nile Red retention ratio vs DMSO, % at 10 µM | actives 4% (n = 1,700) | AID 588520; in the data active = Nile Red retention ratio vs DMSO above about 190%;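 also: higher ratio means more blocking of Cdr2 efflux of the dye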
CaCdr1 efflux inh: inhibitors of Candida albicans Cdr1 efflux pump | S. cerevisiae AD/CaCDR1, Nile Red efflux, flow cytometry | actives 1% (n = 1,700) | shares compounds with Efflux pump inh | AID 588522 | inhibition, % at 10 µM;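 active = inhibition above the screen-wide mean plus twice its standard deviation, cut at about 32% in these data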
Active calls of the source: *; · = not tested or not shown; + = active, no number. Sampled rows, rich in hits. Any-hit rate of the full collection: about 1.3%.

SMILES	TAG inh	MT1-MMP act inh	Efflux pump inh	HGIII-sPLA2 inh	Cmpd fluor yeast	CaMdr1 efflux inh	Cdr2 pump inh	CaCdr1 efflux inh
CCc1cccc(C)c1NC(=O)c1ccc(CN2CCc3ccccc3C2)cc1	·	2	22*	-7	116	0	114	0
COc1ccc(CCNC(=O)c2ccccc2C(=O)NCCc2ccc(OC)cc2)cc1	1	2	0	5	·	·	·	·
CCCCNC(=O)COC(=O)c1ccc(Cl)c(S(N)(=O)=O)c1	8	-4	0	3	·	·	·	·
Cc1cc(C)c(C(=O)CSC2=NC(N)=C(C#N)C3(CCCCC3)C2C(N)=O)cc1C (configuration not stated)	·	-9	1.3*	-35	100	0	107	0
COc1ccc(/C=c2\s/c(=C(/C#N)C(=O)NCc3ccco3)n(-c3ccccc3)c2=O)cc1	·	-1	0.7*	-2	106	0	107	0
Cc1ccc(OCc2cc(C(=O)NCC(C)(C)N3CCOCC3)no2)cc1C	·	1	2	-10	98	0	98	1
COc1cc2[nH]c(=O)n3nc(-c4ccccc4)nc3c2cc1OC	34	15	0	·	·	·	·	·
C=CCN(C(=O)CSc1nc2c(sc3ccccc32)c(=O)n1CCN(CC)CC)c1ccccc1	21	-1	0	-3	·	·	·	·
O=c1[nH]c2cc3c(cc2cc1CN(Cc1ccccc1)Cc1nnnn1Cc1ccco1)OCCO3	1	-25	·	16	·	·	·	·
CN(C)C(=O)CSc1nc2ccc(N3C(=O)c4ccccc4C3=O)cc2s1	6	-2	0.7*	7	90	0	100	0
COc1ccccc1CCNC(=O)c1ccc(NC(=O)CC2SC(N3CCCCC3)=NC2=O)cc1 (configuration not stated)	-7	0	0	1	·	·	·	·
Cc1ccc(-c2csc(=S)n2CC(=O)OCC(=O)NCc2ccco2)cc1	10	-3	0	-1	·	·	·	·
Cc1cc(Br)c2[nH]cc(CCNC(=O)c3ccco3)c2c1	·	0	1	-24	·	·	·	·
Cc1ccc2[nH]c(C)c(/C=C/c3cc[n+](C)cc3)c2c1	·	-63	20*	-42	+	16	317*	15
O=C(NCCCN1CCOCC1)C(=O)N/N=C/c1ccccc1O	-2	2	0.8*	0	111	0	101	0
O=C(NC1CCCCN(Cc2ccc(Cl)cc2)C1=O)c1ccccc1-c1ccc(Cl)c(Cl)c1 (configuration not stated)	·	·	·	-3	·	·	·	·
CC(/C=C/c1ccccc1)=N\Nc1nc(C)cc(C)n1	-9	1	5.5*	-4	100	0	112	0
Cc1nc(NC(=S)NC(=O)c2ccco2)sc1C(=O)N(C)C	1	-1	5.7*	12	79	0	100	0
CCC[C@H](CN[C@@H](CNC)[C@H](C)O)NCCc1ccc(OC)cc1	5	5	0	3	·	·	·	·
CCCOc1ccc(-c2c(C(=O)N/N=C/c3ccccc3)nnn2-c2nonc2N)cc1	-15	-2	0	-8	113	0	101	0
O=C(/C=C/c1ccccc1[N+](=O)[O-])NCCc1ccc(F)cc1	·	1	0.4*	2	88	0	184	0
O=C(Cn1nc(-c2ccc(F)cc2)ccc1=O)Nc1ccc2c(c1)OCCO2	·	0	0	-6	·	·	·	·
CC(C)=C1C2CCC1C1C(=O)N(c3nc(-c4ccc(C(C)C)cc4)c(C)s3)C(=O)C21 (configuration not stated)	-11	-17	0.4*	-17	105	0	99	0
Cc1cccc(N2CCN(C(=O)c3ccc(NS(=O)(=O)c4c(C)noc4C)cc3)CC2)c1C	8	-2	0.5*	-40	97	0	110	0
Cn1c(=O)c2c(SCC(=O)NCC3CCCO3)nc(-c3ccccc3Cl)nc2n(C)c1=O (configuration not stated)	12	-4	0.8*	4	81	0	87	0
CN1CC=C(c2ccccc2)N(c2ccc(Br)cc2)C1=O	·	·	·	-11	·	·	·	·
